Measurements as given in PMC3667888 (Channels, 2013).
Residue numbers refer to the chain shown, from its start.

Experiments:
[1] = target: T1, Kv4.2 V261F/K318Q double mutant channels (co-injected with KChIP1b) (Rattus norvegicus, UniProt Q63881, K318Q/V261F); type: cell-based
T1 sequence (Q63881 1-630 V261F/K318Q): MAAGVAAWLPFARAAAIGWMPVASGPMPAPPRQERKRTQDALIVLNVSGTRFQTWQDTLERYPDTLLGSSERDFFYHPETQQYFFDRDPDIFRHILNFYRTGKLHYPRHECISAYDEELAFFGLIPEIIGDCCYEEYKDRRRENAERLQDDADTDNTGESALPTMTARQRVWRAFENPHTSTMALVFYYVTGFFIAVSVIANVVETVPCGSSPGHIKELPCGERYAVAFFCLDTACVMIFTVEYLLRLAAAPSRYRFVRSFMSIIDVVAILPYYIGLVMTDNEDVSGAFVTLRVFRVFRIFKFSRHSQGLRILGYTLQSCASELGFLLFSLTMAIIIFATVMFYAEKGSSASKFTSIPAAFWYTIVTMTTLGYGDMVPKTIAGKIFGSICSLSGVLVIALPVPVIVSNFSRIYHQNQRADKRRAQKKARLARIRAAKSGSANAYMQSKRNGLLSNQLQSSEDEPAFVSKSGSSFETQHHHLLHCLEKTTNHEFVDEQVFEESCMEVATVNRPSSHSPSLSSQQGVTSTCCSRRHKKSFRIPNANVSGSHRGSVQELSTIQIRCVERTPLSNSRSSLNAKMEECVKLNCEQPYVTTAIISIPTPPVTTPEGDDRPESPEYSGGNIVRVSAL
Method in brief: (§1)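 Xenopus oocytes co-expressing rat Kv4.2 (WT or mutant) with equimolar KChIP1b were recorded by two-electrode voltage clamp at room temperature. Peak conductance was calculated as G = I/(Vm − Vh), with Vh = −100 mV, and normalized to each cell's Gmax. It was plotted against step potential without and with 10 μM AA and fit to a first-order Boltzmann function to give V1/2 and slope.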

[2] = target: T2, Kv4.2 L313F mutant channels (co-injected with KChIP1b) (Rattus norvegicus, UniProt Q63881, L313F); assay: Two-electrode voltage clamp, L313F mutant Kv4.2/KChIP1b in Xenopus oocytes; type: cell-based; conditions: 10 µM AA
T2 sequence (Q63881 1-630 L313F): T1 sequence (Q63881 1-630 V261F/K318Q) with F261V, L313F, Q318K
Method in brief: (§2)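 Rat Kv4.2 (WT or QuikChange mutant) RNA co-injected equimolar with KChIP1b, 5–10 ng/oocyte, into Xenopus oocytes held 1–5 d at 17–19 °C. Two-electrode voltage clamp at room temperature in perfused Na/K methanesulfonate HEPES saline, pH 7.4–7.5, with P/−4 or P/−6 leak subtraction. Peak current at +40 mV (from −90 mV) after 10 min of 10 μM AA is expressed relative to pre-AA current. Mean ± SE, n = cells.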

[3] = system: group of mutant Kv4.2 channels (V261F, K318Q, V261F/K318Q); assay: Two-electrode voltage clamp, grouped mutant Kv4.2 channels; type: cell-based, rat; conditions: 10 µM AA
Method in brief: as §1

[4] = target: T3, Kv4.2 G314F mutant channels (co-injected with KChIP1b) (Rattus norvegicus, UniProt Q63881, G314F); assay: Two-electrode voltage clamp, G314F mutant Kv4.2/KChIP1b in Xenopus oocytes; type: cell-based; conditions: read-out: inhibition of the peak K+ current
T3 sequence (Q63881 1-630 G314F): T1 sequence (Q63881 1-630 V261F/K318Q) with F261V, G314F, Q318K
Method in brief: as §2

- V1/2 of conductance-voltage curve with AA ([1]; 10 µM AA): −19.1 mV
- slope factor (k) of Boltzmann fit with AA ([1]; 10 µM AA): 8.4
- Kd ([1]; fitted Kd for AA inhibition of peak current, Hill equation, nH = 1, +40 mV): 45.7 µM
- sensitivity to AA [2]: retained its sensitivity to AA
- inhibition at 10 µM [4]: 22%
Structure (SMILES): CCCCC/C=C\C/C=C\C/C=C\C/C=C\CCCC(=O)O [AA, arachidonic acid]
- average shift in V1/2 in the presence of AA for the three mutant constructs [3]: +5.7 mV
